Data set [1] relates to Human alphaherpesvirus 3. Nature of the data set: Antiviral activity against Varicella zoster virus YS infected in human HEL cells assessed as inhibition of virus induced cytopathicity after 5 days. The following applies: Human alphaherpesvirus 3, YS, 120 h. The data set is classed as functional, organism-based. The gist of the method:
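Confluent HEL cell cultures infected with 20 PFU/well VZV; after 2 h adsorption, residual virus removed and serial compound dilutions added. Incubated 5 days at 37 °C, 5% CO2, then fixed and stained. Plaques counted against untreated control. EC50 = concentration cutting plaque formation by 50%.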

Data set [2] relates to Human alphaherpesvirus 3. Put plainly: Antiviral activity against Varicella zoster virus OKA infected in human HEL cells assessed as inhibition of virus-induced cytopathicity after 5 days. It is filed as functional, organism-based. The following applies: Human alphaherpesvirus 3, OKA, 120 h. The gist of the method:
(§1)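 Confluent HEL cell cultures infected with 20 PFU/well VZV; after 2 h adsorption, residual virus removed and serial compound dilutions added. Incubated 5 days at 37 °C, 5% CO2, then fixed and stained. Plaques counted against untreated control.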

The subject of data set [3] is Human alphaherpesvirus 3. Nature of the data set: Antiviral activity against thymidine kinase deficient Varicella zoster virus 07/1 infected in human HEL cells assessed as inhibition of virus-induced cytopathicity after 5 days. It is filed as functional, organism-based. The following applies: Human alphaherpesvirus 3, 07/1, HEL, 120 h. The gist of the method:
as §1

Data set [4] concerns Human betaherpesvirus 5. Nature of the data set: Antiviral activity against human cytomegalovirus AD169 infected in human HEL cells assessed as inhibition of virus-induced cytopathicity after 7 days post infection. It is filed as functional, organism-based. The following applies: Human betaherpesvirus 5, AD169, HEL, 168 h. The gist of the method: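 Confluent HEL cell cultures in microtiter plates inoculated with 100 PFU CMV. After 2 h adsorption, residual virus removed and cells incubated with varying compound concentrations. Read once cytopathicity was complete in virus controls, usually 7 days post-infection.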

For data set [5], the system named is Human alphaherpesvirus 3. Nature of the data set: Ratio of compound EC50 to RA-5021 EC50 for Varicella zoster virus OKA infected in human HEL cells assessed as inhibition of virus induced cytopathicity after 5 days. The data set is classed as functional.
A short description of data set [6]: Cytotoxicity against human HEL cells assessed as microscopically detectable morphological alterations after 3 days. It is filed as cell-based. The gist of the method: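 HEL cell cultures exposed to varying compound concentrations. Cells examined microscopically for changes in morphology. MCC = lowest concentration producing a detectable alteration of cell morphology.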

Data set [7] concerns Human alphaherpesvirus 3. Put plainly: Ratio of compound EC50 to RA-5021 EC50 for Varicella zoster virus YS infected in human HEL cells assessed as inhibition of virus induced cytopathicity after 5 days. It is filed as functional.
Data set [8] concerns Human betaherpesvirus 5. Nature of the data set: Antiviral activity against human cytomegalovirus Davis infected in human HEL cells assessed as inhibition of virus-induced cytopathicity after 7 days post infection. It is filed as functional, organism-based. The following applies: Human betaherpesvirus 5, Davis, 168 h. The gist of the method: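 Confluent HEL cell cultures in microtiter plates inoculated with 100 PFU CMV. After 2 h adsorption, residual virus removed and cells incubated with varying compound concentrations. Read once cytopathicity was complete in virus controls, usually 7 days post-infection. EC50 = concentration giving 50% reduction in plaque formation/cytopathicity.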

A short description of data set [9]: Cytotoxicity against human HEL cells assessed as reduction in cell growth after 3 days. It is filed as cell-based. The gist of the method: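 HEL cell suspensions seeded into wells holding varying compound concentrations. Grown 3 days at 37 °C in humidified CO2 incubator. Viable cells counted with a Coulter Counter. CC50 = concentration lowering viable cell number by 50%.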

For data set [10], the system named is Human alphaherpesvirus 3. Put plainly: Ratio of compound EC50 to Acyclovir EC50 for Varicella zoster virus YS infected in human HEL cells assessed as inhibition of virus induced cytopathicity after 5 days. It is filed as functional.
Data set [11] deals with Human alphaherpesvirus 3. Nature of the data set: Ratio of compound EC50 to Acyclovir EC50 for Varicella zoster virus OKA infected in human HEL cells assessed as inhibition of virus induced cytopathicity after 5 days. The data set is classed as functional.

This note sets out measurements from ChEMBL document CHEMBL1153001 (Eur J Med Chem, 2009).

SMILES strings stand for the structures.

Turning to `O=c1c2ncn(CC3(CO)CC3CO)c2nc2[nH]c(-c3cccs3)cn12` (centres undefined), the EC50 in the data set on Human alphaherpesvirus 3 [1] was 0.38 µM; with Human alphaherpesvirus 3 [2], 0.32 µM; in the data set on Human alphaherpesvirus 3 [3], 71.5 µM; in the data set on Human betaherpesvirus 5 [4], over 100 µM; in the data set with Human betaherpesvirus 5 [8] it was 50.2 µM. For the same compound, the Ratio EC50 turned out to be 2.5 in the data set on Human alphaherpesvirus 3 [5] and 1.3 with Human alphaherpesvirus 3 [7]. In addition, the MCC at 72 h in data set [6] was over 100 µM. Also, in [9], the CC50 at 72 h was over 100 µM.
As for `Nc1nc2c(ncn2COC(CO)CO)c(=O)[nH]1` [GANCICLOVIR], the EC50 came out at 1.1 µM in the data set with Human alphaherpesvirus 3 [1], 0.59 µM in the data set on Human alphaherpesvirus 3 [2], 2.5 µM in the data set on Human alphaherpesvirus 3 [3] and 12.6 µM in the data set with Human betaherpesvirus 5 [4]. The MCC at 72 h in data set [6] is over 1580 µM. Besides, the CC50 at 72 h in data set [9] was 221 µM.
Regarding `O=c1c2ncn(CC3(CO)CC3CO)c2nc2[nH]c(-c3ccccc3)cn12` (centres undefined), the “Ratio EC50” value came to 3 in the data set with Human alphaherpesvirus 3 [5] and 2 in the data set with Human alphaherpesvirus 3 [7].
Regarding `O=c1c2ncn(CC3(CO)CC3CO)c2nc2[nH]c(-c3ccco3)cn12` (cis isomer), the EC50 with Human alphaherpesvirus 3 [1] was 0.64 µM; with Human alphaherpesvirus 3 [2] it was 0.42 µM; in the data set on Human alphaherpesvirus 3 [3], over 100 µM; in the data set on Human betaherpesvirus 5 [4] it was over 100 µM; with Human betaherpesvirus 5 [8] it was over 100 µM. Further, the Ratio EC50 in the data set on Human alphaherpesvirus 3 [5] amounted to 3.2; in the data set on Human alphaherpesvirus 3 [7], 2.1. Besides, in data set [6], the MCC at 72 h was over 100 µM. In data set [9], the CC50 at 72 h was over 100 µM.
For the compound `Nc1nc(O)c2ncn(CC3(CO)CC3CO)c2n1` (centres undefined), the “Ratio EC50” value came to 7 with Human alphaherpesvirus 3 [10] and 14 with Human alphaherpesvirus 3 [11]. The EC50 was 0.3 µM with Human alphaherpesvirus 3 [1]; 0.13 µM in the data set with Human alphaherpesvirus 3 [2]; 25.8 µM in the data set on Human alphaherpesvirus 3 [3]; 100 µM with Human betaherpesvirus 5 [4]; 44.7 µM in the data set on Human betaherpesvirus 5 [8]. Further, in data set [6], the MCC at 72 h was over 100 µM. Moreover, the CC50 at 72 h in data set [9] is over 100 µM.
With `O=c1c2ncn(COCCO)c2nc2[nH]c(-c3cccs3)cn12`, the EC50 in the data set on Human alphaherpesvirus 3 [1] was 7.9 µM; with Human alphaherpesvirus 3 [2] it was 5.8 µM; in the data set on Human alphaherpesvirus 3 [3], over 100 µM; with Human betaherpesvirus 5 [4] it was over 100 µM; with Human betaherpesvirus 5 [8] it was 100 µM. Moreover, the MCC at 72 h in [6] was over 100 µM. In addition, in data set [9], the CC50 at 72 h was over 100 µM.
Turning to `Nc1nc2c(ncn2COCCO)c(=O)[nH]1` [ACYCLOVIR], the EC50 came to 2 µM in the data set with Human alphaherpesvirus 3 [1] and 45 µM in the data set on Human betaherpesvirus 5 [8]. Further, the CC50 at 72 h in [9] was 782 µM.
Consider `O=c1c2ncn(COCCO)c2nc2[nH]c(-c3ccco3)cn12`, for which the EC50 with Human alphaherpesvirus 3 [2] was 16.4 µM; with Human alphaherpesvirus 3 [3], over 100 µM; with Human betaherpesvirus 5 [4], over 100 µM; in the data set with Human betaherpesvirus 5 [8] it was over 100 µM. Also, the MCC at 72 h in data set [6] was over 100 µM. Besides, in [9], the cytotoxic concentration (CC50) at 72 h was over 100 µM.
`Nc1ccn(C[C@@H](CO)OCP(=O)(O)O)c(=O)n1` [CIDOFOVIR]: the EC50 in the data set on Human betaherpesvirus 5 [4] is 1.6 µM. Further, the MCC at 72 h in data set [6] was at least 254 µM. In addition, the CC50 at 72 h in [9] is 54 µM.
In the case of `O=c1c2ncn(COCCO)c2nc2[nH]c(-c3ccc(Br)s3)cn12`, the EC50 with Human alphaherpesvirus 3 [1] is 10 µM; in the data set on Human alphaherpesvirus 3 [2], 8.7 µM; in the data set on Human alphaherpesvirus 3 [3] it was over 100 µM; in the data set with Human betaherpesvirus 5 [4], over 100 µM; in the data set with Human betaherpesvirus 5 [8] it was 100 µM. Further, the MCC at 72 h in data set [6] was over 100 µM. Besides, in data set [9], the 50% cytotoxic concentration (CC50) at 72 h was over 100 µM.
As for `O=c1c2ncn(CC3(CO)CC3CO)c2nc2[nH]c(-c3ccc(Br)s3)cn12` (centres undefined), the EC50 with Human alphaherpesvirus 3 [1] is 0.87 µM; with Human alphaherpesvirus 3 [2] it was 0.93 µM; with Human alphaherpesvirus 3 [3] it was over 100 µM; with Human betaherpesvirus 5 [4], over 100 µM; in the data set with Human betaherpesvirus 5 [8], 76.5 µM. The Ratio EC50 was 7 with Human alphaherpesvirus 3 [5] and 2.9 in the data set on Human alphaherpesvirus 3 [7]. Moreover, in [6], the MCC at 72 h was over 100 µM. In addition, the 50% cytotoxic concentration (CC50) at 72 h in [9] was over 100 µM.
In the case of `O=c1[nH]c(=O)n([C@H]2C[C@H](O)[C@@H](CO)O2)cc1/C=C/Br` [BRIVUDINE], the EC50 in the data set with Human alphaherpesvirus 3 [1] stood at 0.026 µM; in the data set with Human alphaherpesvirus 3 [3], 157 µM. Besides, in data set [6], the MCC at 72 h is over 1200 µM. The CC50 at 72 h in [9] was 432 µM.
